Measured values: ChEMBL document CHEMBL4513216, “Probing the Open Global Health Chemical Diversity Library for Multistage-Active Starting Points for Next-Generation Antimalarials” (ACS Infect Dis, 2020)

Experiment: Toxicity liver stage against HepG2, at 10uM
Assay type: cell-based
Design: test concentration 10 uM, cell line HepG2-A16-CD81EGFP
Conditions: human, HepG2-A16-CD81EGFP cells; read-out: INHIBITION
How it was run: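 Uninfected HepG2-A16-CD81EGFP cells, 3 × 10^3 per well, 1536-well, plated on prespotted compound at 10 μM final, parasite-free screening media added to match infected plates; puromycin 10 μM positive, DMSO 0.5% negative; run in parallel with 48 h PbLuc assay at 37 °C, 5% CO2; viability by CellTiter-Glo luminescence, normalized to controls.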
Work on `COCC(=O)N[C@H]1C[C@@H](Cc2cc(CN3CCOCC3)on2)C1(C)C` yielded a cytotoxicity at 10 µM of 0.66%. Compound `COCCCNC(=O)N1CCN(C(=O)c2nsc3ccc(C)cc23)CC1` has a cytotoxicity at 10 µM of 12.3%. For `Cc1cc(NC(=O)NCCCSc2nncn2C)no1`, the cytotoxicity at 10 µM was 0.0537%. `CCOc1nn(CC)cc1-c1nnc(SCC)n1C` showed a cytotoxicity at 10 µM of 1.81%. In the case of `COCCCNC(=O)c1cn(C(C)C)cc2c(=O)[nH]nc1-2`, the cytotoxicity at 10 µM is reported as -4.45%. With `Cc1cc(C(=O)N(CC(F)(F)F)C2CCOCC2)c(C)o1` the cytotoxicity at 10 µM was -0.541%. In the case of `O=C(C1CCOCC1)N1CCC2(CCC(C(=O)N3CCCC3)O2)CC1` (stereo unspecified), the cytotoxicity at 10 µM is reported as 6.41%. Compound `CCS(=O)(=O)N1CCCC2(CCCC(=O)N2C)C1` (stereo unspecified) has a cytotoxicity at 10 µM of 8.86%. `CC(=O)N1C[C@H]2CN(CC3CC3)C(=O)[C@H]2C1` gave a cytotoxicity at 10 µM of 6.32%. Compound `CN(C)C(=O)CN1CCC2(CC1)COC2` has a cytotoxicity at 10 µM of 5.53%. Compound `COc1ccc(C(=O)COc2coc(CN3CCSCC3)cc2=O)cc1` has a cytotoxicity at 10 µM of 8.13%. `CCc1c(C)n(CC(=O)OC)c2nc3ccccc3n2c1=O` showed a cytotoxicity at 10 µM of 1.44%. `CC1=Nc2c(c(=O)[nH]n2C2CCCC2)C(c2cccc(O)c2)S1` (stereo unspecified) gave a cytotoxicity at 10 µM of 4.8%. For `CC(C)n1[nH]c(=O)c2c1NC(=O)CC2c1cccnc1` (stereo unspecified), the cytotoxicity at 10 µM was -6.15%. `CNc1nc2c(s1)C(c1c(Cl)cccc1Cl)CC(=O)N2` (stereo unspecified) showed a cytotoxicity at 10 µM of -10.4%. `Cn1cc(N2CCC3(CCN(S(=O)(=O)C4CC4)C3)C2=O)cn1` (stereo unspecified) showed a cytotoxicity at 10 µM of -2.45%. For `CNC(=O)N1C[C@H]2CC[C@@]3(N=C(c4ccccc4)NC3=O)[C@H]2C1`, the cytotoxicity at 10 µM was -9.84%. Work on `CC(C(=O)Nc1ccon1)n1ccc(C(F)(F)F)n1` (stereo unspecified) yielded a cytotoxicity at 10 µM of 5.15%. `Cc1ccccc1CNCc1cc(Cl)ccc1O` showed a cytotoxicity at 10 µM of -5.9%. Compound `Cc1cc(C(F)(F)F)nn1CC(C)C(=O)Nc1cccnc1` (stereo unspecified) has a cytotoxicity at 10 µM of 11.5%. With `O=C1CC(c2ccc3c(c2)OCO3)c2snc(C(=O)O)c2N1` (stereo unspecified) the cytotoxicity at 10 µM was 4.43%. `COCc1nc(N(C)C)ncc1C(=O)Nc1ccn(C)n1` showed a cytotoxicity at 10 µM of -0.782%. In the case of `CNC(=O)CCc1cc(C2CCCCN2C(C)C)nc(C)n1` (stereo unspecified), the cytotoxicity at 10 µM is reported as -1.66%. `CNc1ccc(C2CN(c3cc(C)ncn3)CCO2)nc1` (stereo unspecified) gave a cytotoxicity at 10 µM of 7.14%. `O=S(=O)(CCc1ccccc1)Nc1cc(Cl)ccn1` gave a cytotoxicity at 10 µM of -4.81%. Compound `O=C(c1ccc2nncn2c1)N1CCCC1c1noc(C2CC2)n1` (stereo unspecified) has a cytotoxicity at 10 µM of -7.11%. `COc1cccc(C(=O)NS(=O)(=O)c2cncc(Br)c2)c1OC` gave a cytotoxicity at 10 µM of 0.684%. Work on `CN(Cc1cnn(C)c1)C1CCCN(Cc2noc(C3CC3)n2)C1` (stereo unspecified) yielded a cytotoxicity at 10 µM of -8.44%. With `COCCOc1nc(-c2ccccc2Cl)no1` the cytotoxicity at 10 µM was 9.4%. With `CC(NCc1cccnc1)c1cc2c(cc1Br)OCCO2` (stereo unspecified) the cytotoxicity at 10 µM was 2.46%. Compound `CCNC(=O)CCC(=O)N1CCC(Oc2cc(C)ccc2C)CC1` has a cytotoxicity at 10 µM of -4.59%. `Cc1c(C(=O)N2CCSCC2)sc2nc(C(F)(F)F)ccc12` gave a cytotoxicity at 10 µM of -8.58%. In the case of `CCN(C)C(=O)Nc1cc(F)c(OC)cc1F`, the cytotoxicity at 10 µM is reported as -10.4%. With `O=C(CNC(=O)N(Cc1ccoc1)C1CCCCC1)N1CCCC1` the cytotoxicity at 10 µM was -1.3%. Compound `Cc1cnn(C2CN(c3ncnc4[nH]ccc34)C2)c1` has a cytotoxicity at 10 µM of 8%. Compound `CCC(C)CNCC1(S(C)(=O)=O)CCOCC1` (stereo unspecified) has a cytotoxicity at 10 µM of -11.4%. `Cc1ccc(NC(=O)N2CCCC(N(C)C)C2)c(Br)c1` (stereo unspecified) showed a cytotoxicity at 10 µM of -3.51%. `CC(NCC(=O)N1CCc2sccc2C1)c1ccccc1F` (stereo unspecified) showed a cytotoxicity at 10 µM of 1.8%. For `CN1CCC(NCC(O)c2cccc(OCc3ccccc3)c2)CC1` (stereo unspecified), the cytotoxicity at 10 µM was -11.7%. For `Cc1ccc(CNC(CN2CCN(C)CC2)c2ccccc2)cc1` (stereo unspecified), the cytotoxicity at 10 µM was 9.19%. In the case of `Cc1ccc(NC(=O)NC(C)c2nc[nH]n2)cc1` (stereo unspecified), the cytotoxicity at 10 µM is reported as -0.665%. `CC(C)(C)N1CCCN(C(=O)c2csc(S(N)(=O)=O)c2)CC1` gave a cytotoxicity at 10 µM of 5.06%. Work on `N#CCCN(CCC#N)C(=O)CN1CCCC1Cc1cccc(F)c1` (stereo unspecified) yielded a cytotoxicity at 10 µM of -10.5%. `Cc1cnn(CCC(=O)N2CCOC(c3nc(C(C)(C)C)n[nH]3)C2)c1` (stereo unspecified) gave a cytotoxicity at 10 µM of 5.17%. `Cc1ccc(C(=O)N(C)Cc2cc(Br)cs2)c(=O)[nH]1` showed a cytotoxicity at 10 µM of -0.782%. In the case of `Cc1ccc(C(=O)N(C)Cc2cscn2)c(=O)[nH]1`, the cytotoxicity at 10 µM is reported as -7.69%. Work on `CCc1nnc2n1CCN(C(=O)c1ccc3[nH]cnc3c1)C2` yielded a cytotoxicity at 10 µM of -19.1%. In the case of `Cn1nccc1-c1cnc2n1CCC21CCN(C(=O)C2(C)CC2)CC1`, the cytotoxicity at 10 µM is reported as -123%. Work on `CC(C)[C@H]1CN(CC2CCC2)C[C@@H]1NC(=O)c1ccc(=O)[nH]c1` yielded a cytotoxicity at 10 µM of -7.85%. Work on `Cc1ccc2oc(CN3CCn4nc(CCC(=O)O)cc4C3)c(C)c2c1` yielded a cytotoxicity at 10 µM of -5.56%. In the case of `CC(C)c1cc(C(=O)NCCN2CCCCC2CO)on1` (stereo unspecified), the cytotoxicity at 10 µM is reported as 2.07%. `Cc1cccnc1[C@H](C)NC(=O)c1cccc(CC2CCNCC2)c1` gave a cytotoxicity at 10 µM of -5.22%. `Cn1ncc2c(NCC3CCS(=O)(=O)C3)nc(C3CCCC3)nc21` (stereo unspecified) gave a cytotoxicity at 10 µM of -5.1%. Work on `COc1ccc(-n2cccn2)c(CN2CCOCC(CN(C)C)C2)c1` (stereo unspecified) yielded a cytotoxicity at 10 µM of -14.6%. With `CCc1ccccc1C(=O)N1C[C@@H](CN2CCOCC2)[C@@H](CO)C1` the cytotoxicity at 10 µM was -0.125%. `Cc1ccc(-c2ncc(C(=O)N3CCCN4CCC[C@H]4C3)c(O)n2)cc1` gave a cytotoxicity at 10 µM of -8.04%. In the case of `CCOc1ccc(C(=O)CCC(=O)NCCc2nncn2CC)cc1C`, the cytotoxicity at 10 µM is reported as -10.7%. Work on `O=C(O)C1(n2cccn2)CCN(c2nc(-c3ccccc3)no2)CC1` yielded a cytotoxicity at 10 µM of 7.47%. For `O=C1O[C@@H]2CN(Cc3ccccn3)C[C@@H]2N1CCCc1ccc(F)cc1`, the cytotoxicity at 10 µM was -0.687%. `CCN(Cc1cnn(C)c1)C[C@H]1CC[C@@H](Cc2cccc(CN)c2)O1` showed a cytotoxicity at 10 µM of -0.189%. For `Cc1ccccc1CSc1nc(N)cc(N2CCCC(O)C2)n1` (stereo unspecified), the cytotoxicity at 10 µM was -6.52%. Compound `COCc1nc2ncc3c(=O)n(-c4ccc(OC)cc4)ccc3n2n1` has a cytotoxicity at 10 µM of 8.1%. For `Cc1c(CN2CCC(C(=O)O)(n3ccnc3)CC2)oc2ccccc12`, the cytotoxicity at 10 µM was -4.86%. With `Cc1ccc(C)c(C(=O)N2CCC3(CCC(=O)N(CC(N)=O)C3)CC2)c1` the cytotoxicity at 10 µM was 17.7%. Compound `Cc1cncc(C(=O)N2CCCC(O)(CO)C2)c1` (stereo unspecified) has a cytotoxicity at 10 µM of 2.09%. `CC(C)CCN1CC2(CCCN(C(=O)c3cscn3)C2)CCC1=O` (stereo unspecified) showed a cytotoxicity at 10 µM of -13.9%. `CN(CCO)Cc1nnc(C2CCN(C(=O)C(C)(C)C)CC2)n1C` showed a cytotoxicity at 10 µM of 22.6%. Work on `Cc1cccnc1CNCC1(O)CCCN(CC2CCCCC2)C1=O` (stereo unspecified) yielded a cytotoxicity at 10 µM of -2.37%. Compound `Cc1ccc(C(C)C(=O)N2CCCN(Cc3cscn3)CC2)cc1` (stereo unspecified) has a cytotoxicity at 10 µM of -5.31%. Work on `COc1ccc(C)cc1C(C)NC(=O)NCCCn1cncn1` (stereo unspecified) yielded a cytotoxicity at 10 µM of 2.62%. Work on `Cc1cc(C)c(CNC(=O)N2CCCC2C(N)=O)c(=O)[nH]1` (stereo unspecified) yielded a cytotoxicity at 10 µM of -0.241%. In the case of `Cc1noc(C)c1CNc1cc(N2CCCC2CO)ncn1` (stereo unspecified), the cytotoxicity at 10 µM is reported as 1.42%. Compound `CC(=O)N1CC2(CCNCC2)c2cc(Cl)ccc21` has a cytotoxicity at 10 µM of -0.655%. For `COc1ccc(OCCc2cc(C3CCN(CC(C)C)C3)n[nH]2)cc1` (stereo unspecified), the cytotoxicity at 10 µM was 1.97%. Work on `Cc1nc(N2CCCC2)nc2c1CCN(Cc1ccco1)CC2` yielded a cytotoxicity at 10 µM of -6.52%. `CNC(=O)CN1CCCC12CCN(C(=O)c1cccc(F)c1)CC2` showed a cytotoxicity at 10 µM of 6.62%. In the case of `CCN1CC[C@@]2(C(=O)N3CCOCC3)CCN(C(=O)C(C)C)CC[C@@H]12`, the cytotoxicity at 10 µM is reported as -11.5%. `O=C1C[C@H]2[C@@H](CCN2Cc2ccccn2)N1CCN1CCOCC1` showed a cytotoxicity at 10 µM of -1.45%. For `CCc1ccc(NC(=O)N2C[C@@H]3C[C@H](C(=O)NC)[C@H](C2)O3)cc1`, the cytotoxicity at 10 µM was 5.4%. Compound `Nc1ncccc1CN1C[C@H]2CC[C@@H](C1)N(CC1CC1)C2=O` has a cytotoxicity at 10 µM of -0.956%. In the case of `O=c1c2c[nH]c(N3CCCC3)nc-2cn1CCc1ccc(Cl)cc1`, the cytotoxicity at 10 µM is reported as 11.9%.
